Experimental data from ChEMBL document CHEMBL4014311, “Discovery of a Hepatitis C Virus NS5B Replicase Palm Site Allosteric Inhibitor (BMS-929075) Advanced to Phase 1 Clinical Studies” (J Med Chem, 2017).

Experiments:
[1] = Cytotoxicity against human HuH7 cells after 3 days by CellTiter-Blue assay; assay type: cell-based, Huh-7
[2] = Inhibition of HCV genotype 1b NS5B replicase C316N mutant infected in human HuH7 cells assessed as reduction of viral replication after 3 days by luciferase reporter assay; assay type: cell-based, Hepatitis C virus subtype 1b; conditions: Hepatitis C virus, Huh-7, 72 h
Hepatitis C virus [3] = test: Antiviral activity against HCV genotype 1b infected in human HuH7 cells after 3 days by luciferase reporter assay; assay type: functional, cell-based, Hepacivirus hominis; conditions: Hepatitis C virus, genotype 1b, Huh-7, 72 h; read-out: EC50
Hepatitis C virus [4] = test: Antiviral activity against HCV genotype 1a infected in human HuH7 cells after 3 days by luciferase reporter assay; assay type: functional, cell-based, Hepacivirus hominis, subtype 1a; conditions: Hepatitis C virus, subtype 1a, Huh-7, 72 h; read-out: EC50
[5] = Half life in human liver microsomes; assay type: ADME, microsome
[6] = Half life in rat liver microsomes; assay type: ADME, microsome
[7] = Membrane permeability at pH 7.4 by PAMPA; assay type: physicochemical; conditions: read-out: permeability
[8] = Drug uptake in Sprague-Dawley rat liver at 6 mg/kg, po via gavage after 6 hrs by LC-MS/MS analysis; assay type: ADME, organism-based; conditions: read-out: Drug uptake
Summary of the method: (§1)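 Fasted rats were dosed orally in 90:10 PEG-400/ethanol; 6 h livers came from satellite animals. In the screening variant, n = 2 and plasma was taken to 6 h with livers at the terminal point. Livers were rinsed, blotted, weighed and homogenized in 2 volumes of 80% acetonitrile in HBSS per gram, then centrifuged. Supernatant and plasma were analysed by LC/MS/MS.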

Cytochrome P450 2C8 = biological target: T1, Cytochrome P450 2C8 (Homo sapiens, UniProt P10632); test: Inhibition of microsomal CYP2C8 (unknown origin); assay type: ADME
T1 sequence (P10632 whole entry): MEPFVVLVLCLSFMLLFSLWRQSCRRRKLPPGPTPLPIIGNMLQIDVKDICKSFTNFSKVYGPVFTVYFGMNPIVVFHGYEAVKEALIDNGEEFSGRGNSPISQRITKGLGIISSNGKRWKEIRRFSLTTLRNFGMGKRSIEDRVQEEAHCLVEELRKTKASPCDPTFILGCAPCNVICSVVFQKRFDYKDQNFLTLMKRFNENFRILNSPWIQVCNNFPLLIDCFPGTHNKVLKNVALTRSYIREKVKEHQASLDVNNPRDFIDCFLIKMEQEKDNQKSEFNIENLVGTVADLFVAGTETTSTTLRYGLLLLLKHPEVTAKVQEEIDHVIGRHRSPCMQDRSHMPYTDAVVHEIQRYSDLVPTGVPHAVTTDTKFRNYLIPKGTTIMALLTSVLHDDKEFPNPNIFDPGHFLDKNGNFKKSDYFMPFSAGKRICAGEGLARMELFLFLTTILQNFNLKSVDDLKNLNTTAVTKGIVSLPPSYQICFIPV

Cytochrome P450 3A4 = Cytochrome P450 3A4 (Homo sapiens, UniProt P08684); test: Inhibition of microsomal CYP3A4 (unknown origin); assay type: ADME
Cytochrome P450 3A4, sequence (P08684 whole entry): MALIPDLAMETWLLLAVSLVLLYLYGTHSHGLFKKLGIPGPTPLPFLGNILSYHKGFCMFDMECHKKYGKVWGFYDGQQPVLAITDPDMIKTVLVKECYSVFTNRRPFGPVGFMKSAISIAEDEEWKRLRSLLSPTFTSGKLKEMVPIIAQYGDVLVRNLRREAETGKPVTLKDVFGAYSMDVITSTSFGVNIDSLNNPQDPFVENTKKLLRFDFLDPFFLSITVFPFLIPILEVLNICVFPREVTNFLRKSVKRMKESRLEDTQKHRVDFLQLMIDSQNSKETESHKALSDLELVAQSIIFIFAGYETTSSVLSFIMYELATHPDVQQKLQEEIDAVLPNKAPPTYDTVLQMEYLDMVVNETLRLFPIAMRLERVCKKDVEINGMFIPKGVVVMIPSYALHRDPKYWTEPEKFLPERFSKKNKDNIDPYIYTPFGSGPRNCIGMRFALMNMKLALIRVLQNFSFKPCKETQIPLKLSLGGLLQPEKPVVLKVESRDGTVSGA

[9] = Half life in dog liver microsomes; assay type: ADME, Canis lupus familiaris, microsome
[10] = Half life in monkey liver microsomes; assay type: ADME, Macaca mulatta, microsome; conditions: rhesus monkey
[11] = biological target: Voltage-gated inwardly rectifying potassium channel KCNH2 (Homo sapiens, UniProt Q12809); test: Inhibition of human ERG by thallium flux assay
Voltage-gated inwardly rectifying potassium channel KCNH2, sequence (Q12809 whole entry): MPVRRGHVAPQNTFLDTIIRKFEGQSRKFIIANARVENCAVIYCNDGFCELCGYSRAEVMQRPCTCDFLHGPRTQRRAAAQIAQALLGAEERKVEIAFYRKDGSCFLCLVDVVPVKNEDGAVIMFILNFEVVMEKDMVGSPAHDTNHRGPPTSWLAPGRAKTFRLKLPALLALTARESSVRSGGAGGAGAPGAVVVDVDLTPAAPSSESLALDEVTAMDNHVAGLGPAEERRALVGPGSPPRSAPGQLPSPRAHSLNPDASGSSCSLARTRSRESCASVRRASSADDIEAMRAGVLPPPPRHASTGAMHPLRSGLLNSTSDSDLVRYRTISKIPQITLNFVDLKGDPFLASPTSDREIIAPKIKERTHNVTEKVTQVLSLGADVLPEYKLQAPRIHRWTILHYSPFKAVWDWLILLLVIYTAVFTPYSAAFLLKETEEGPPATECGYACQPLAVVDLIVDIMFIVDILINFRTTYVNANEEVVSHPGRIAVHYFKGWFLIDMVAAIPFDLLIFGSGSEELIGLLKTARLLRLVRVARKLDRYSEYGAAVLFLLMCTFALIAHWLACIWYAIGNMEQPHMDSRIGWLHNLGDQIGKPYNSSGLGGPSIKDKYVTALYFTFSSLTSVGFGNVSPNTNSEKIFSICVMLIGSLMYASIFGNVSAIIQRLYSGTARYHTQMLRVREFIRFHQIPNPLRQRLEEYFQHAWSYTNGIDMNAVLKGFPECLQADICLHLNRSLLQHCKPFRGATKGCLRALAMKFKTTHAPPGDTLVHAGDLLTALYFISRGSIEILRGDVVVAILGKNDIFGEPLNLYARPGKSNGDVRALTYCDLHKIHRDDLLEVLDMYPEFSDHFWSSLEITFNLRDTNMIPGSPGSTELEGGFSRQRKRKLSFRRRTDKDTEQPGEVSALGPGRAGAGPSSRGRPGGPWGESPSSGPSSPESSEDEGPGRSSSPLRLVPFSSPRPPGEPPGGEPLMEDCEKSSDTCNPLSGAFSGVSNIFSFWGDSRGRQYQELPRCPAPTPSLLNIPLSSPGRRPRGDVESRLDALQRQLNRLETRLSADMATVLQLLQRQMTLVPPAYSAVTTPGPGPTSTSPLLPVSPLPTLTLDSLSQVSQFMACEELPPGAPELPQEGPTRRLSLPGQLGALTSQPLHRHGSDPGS

[12] = biological target: T2, Nuclear receptor subfamily 1 group I member 2 (Homo sapiens, UniProt O75469); test: Transactivation of PXR (unknown origin); assay type: ADME
T2 sequence (O75469 whole entry): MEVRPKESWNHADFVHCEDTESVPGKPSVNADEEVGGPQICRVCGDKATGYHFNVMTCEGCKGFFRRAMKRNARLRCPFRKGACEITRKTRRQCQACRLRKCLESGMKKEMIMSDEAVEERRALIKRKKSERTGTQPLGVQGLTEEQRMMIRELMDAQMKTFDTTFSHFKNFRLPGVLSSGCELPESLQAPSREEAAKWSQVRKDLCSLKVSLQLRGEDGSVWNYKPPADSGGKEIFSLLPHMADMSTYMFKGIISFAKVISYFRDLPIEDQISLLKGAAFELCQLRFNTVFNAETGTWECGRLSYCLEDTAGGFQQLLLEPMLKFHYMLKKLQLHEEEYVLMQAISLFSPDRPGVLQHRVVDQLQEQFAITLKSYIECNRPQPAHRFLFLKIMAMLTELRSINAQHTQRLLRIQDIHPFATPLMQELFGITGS

[13] = Lipophilicity, log D of the compound at pH 6.5 by shake flask method; assay type: physicochemical; conditions: buffer
hERG = hERG (Homo sapiens, UniProt Q12809); test: Inhibition of human ERG at 10 uM by patch clamp assay
hERG, sequence (Q12809 whole entry): as the sequence (Q12809 whole entry) above

Rattus norvegicus [14] = test: Half life in Sprague-Dawley rat at 2 mg/kg,iv by LC/MS/MS analysis; assay type: ADME, organism-based; conditions: in vivo
Summary of the method: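 A 10 min constant-rate jugular vein infusion was given in 90:10 PEG-400/ethanol (v/v), n = 3 rats. Plasma was sampled predose and at 10, 15, 30, 45, 60 min and 2, 4, 6, 8, 24 h, then assayed by LC/MS/MS. Clearance and apparent terminal t1/2 were estimated by noncompartmental analysis.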

Rattus norvegicus [15] = test: Volume of distribution at steady state in Sprague-Dawley rat at 2 mg/kg, iv by LC/MS/MS analysis; assay type: ADME, organism-based; conditions: in vivo
Summary of the method: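 Rats received a 2 mg/kg IV dose in 90:10 PEG-400/ethanol as a 10 min constant-rate jugular infusion. Blood collected predose and at 10, 15, 30, 45, 60 min and 2, 4, 6, 8, 24 h; n = 3. Plasma analyzed by LC/MS/MS. Vss derived by noncompartmental analysis of IV data.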

[16] = Cmax in Sprague-Dawley rat at 6 mg/kg, po administered via gavage by LC/MS/MS analysis; assay type: ADME, organism-based; set-up: dose 6 mg/kg, route oral; conditions: in vivo
Summary of the method: (§2)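 Rats were fasted overnight with free access to water, then dosed by gastric gavage with an […] solution in 90:10 PEG-400/ethanol (v/v), n = 3 per group. EDTA plasma was sampled predose and at 15, 30, 45, 60 min and 2, 4, 6, 8, 24 h, then assayed by LC/MS/MS. Parameters come from noncompartmental analysis: Cmax observed directly, AUC by linear/log trapezoidal summation, F as dose-normalized PO/IV AUC ratio.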

[17] = Tmax in Sprague-Dawley rat at 6 mg/kg, po administered via gavage by LC/MS/MS analysis; assay type: ADME, organism-based; conditions: in vivo
Summary of the method: (§3)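 Rats fasted overnight, then dosed by gavage at 6 mg/kg in 90:10 PEG-400/ethanol (v/v). Plasma sampled serially from cannula into EDTA tubes predose and at 15, 30, 45, 60 min and 2, 4, 6, 8, 24 h; n = 3. Livers removed at 6 h (satellite animals) and 24 h, homogenized in 80% acetonitrile/HBSS, assayed by LC/MS/MS. Tmax taken directly from observed data.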

[18] = AUC in Sprague-Dawley rat at 6 mg/kg, po administered via gavage by LC/MS/MS analysis; assay type: ADME, organism-based; conditions: in vivo; summary of the method: as §2
[19] = Drug uptake in Sprague-Dawley rat liver at 6 mg/kg, po administered via gavage after 24 hrs by LC/MS/MS analysis; assay type: ADME, organism-based; conditions: read-out: Drug uptake; summary of the method: as §1
[20] = Ratio of drug uptake in Sprague-Dawley rat liver to plasma at 6 mg/kg, po administered via gavage after 24 hrs by LC/MS/MS analysis; assay type: ADME, organism-based; summary of the method: as §3
[21] = Oral bioavailability in Sprague-Dawley rat at 6 mg/kg by LC/MS/MS analysis; assay type: ADME, organism-based; conditions: in vivo; summary of the method: as §2
Hepatitis C virus [22] = test: Ratio of EC50 for HCV genotype 1b infected in human HuH7 cells in presence of 40% human serum to EC50 for HCV genotype-1b infected in human HuH7 cells; assay type: functional, Hepacivirus hominis
Hepatitis C virus [23] = test: Ratio of EC50 for HCV genotype 1a infected in human HuH7 cells in presence of 40% human serum to EC50 for HCV genotype 1a infected in human HuH7 cells; assay type: functional, Hepacivirus hominis, subtype 1a
[24] = Inhibition of HCV genotype 1b NS5B replicase expressed in Escherichia coli BL21(DE3) using polyA/biotinylated oligo(dT12) as template/primer in presence of [3H]UTP after 60 mins by SPA assay; set-up: species or system Hepatitis C virus subtype 1b
[25] = Ratio of IC50 for HCV genotype 1b […] replicase to EC50 for HCV genotype 1b infected in human HuH7 cells; set-up: species or system Hepatitis C virus subtype 1b
[26] = Metabolic stability in human liver microsomes assessed as parent compound remaining after 10 mins; assay type: ADME, microsome; conditions: read-out: Stability
[27] = Metabolic stability in rat liver microsomes assessed as parent compound remaining after 10 mins; assay type: ADME, microsome; conditions: read-out: Stability
[28] = Drug uptake in Sprague-Dawley rat plasma at 6 mg/kg, po via gavage after 6 hrs by LC-MS/MS analysis; assay type: ADME, organism-based; summary of the method: as §1
[29] = Clearance in Sprague-Dawley rat at 6 mg/kg, po via gavage by LC-MS/MS analysis; assay type: ADME, organism-based; conditions: in vivo

Row | Structure (SMILES) | EC50 [2] | EC50 (Hepatitis C virus [3]) | EC50 (Hepatitis C virus [4]) | half-life [5] | half-life [6] | Papp [7] | concentration at 6 h [8] | IC50 (Cytochrome P450 2C8) | IC50 (Cytochrome P450 3A4) | half-life [9] | half-life [10] | EC50 [12] | logD [13] | further results
1 | CNC(=O)c1c(-c2ccc(F)cc2)oc2ccc(-c3cc(C(=O)NC4(c5ncccn5)CC4)ccc3C)cc12 | 51 nM | 1 nM | 2.3 nM | > 2 h | 1.43 h | 76.9 ×10⁻⁶ cm/s | 8.7 µM | 3900 nM | 11400 nM | 0.767 h | 0.85 h | > 50000 nM | 4.76 | CC50 at 72 h [1]: 20000 nM; IC50 [11]: 4800 nM; inhibition at 10 µM (hERG): 96%; t1/2 (Rattus norvegicus [14]): 5.3 h; Vdss (Rattus norvegicus [15]): 6.1 L/kg; Cmax [16]: 6.7 µM; Tmax [17]: 4.7 h; AUC [18]: 48.7 µM·h; concentration at 24 h [19]: 0.614 µM; Kp at 24 h [20]: 2.4; bioavailability [21]: > 100%; Ratio EC50 (Hepatitis C virus [22]): 4; Ratio EC50 (Hepatitis C virus [23]): 4
2 | CNC(=O)c1cccc(-c2ccc3oc(-c4ccc(F)cc4)c(C(=O)NC)c3c2)c1 |  | 590 nM |  |  |  |  |  |  |  |  |  |  |  | IC50 [24]: 2200 nM; Ratio IC50/EC50 [25]: 2
3 | CNC(=O)c1c(-c2ccc(F)cc2)oc2ccc(-c3cc(C(=O)NC4(c5ccccn5)CC4)ccc3C)cc12 | 55 nM | 1.9 nM | 2.8 nM | 1.8 h | 1.02 h | 99.9 ×10⁻⁶ cm/s | 15.7 µM | 1000 nM | 4100 nM | 0.233 h | 0.333 h | 1600 nM | 5.42 | remaining at 10 min [26]: 89%; remaining at 10 min [27]: 82%; concentration at 6 h [28]: 1.64 µM; CL/F [29]: 14 mL/min/kg
